Reference: ChEMBL document CHEMBL4024762, “Discovery of N-(3-Carbamoyl-5,5,7,7-tetramethyl-5,7-dihydro-4H-thieno[2,3-c]pyran-2-yl)-lH-pyrazole-5-carboxamide (GLPG1837), a Novel Potentiator Which Can Open Class III Mutant Cystic Fibrosis Transmembrane Conductance Regulator (CFTR) Channels to a High Extent” (J Med Chem, 2018)
In brackets after ≈: the same amount, converted by molar mass. Activity calls are given as the source filed them. No cut-off for these calls is given here.

Tests used:
[1] = Unbound intrinsic clearance in rat hepatocytes; type: ADME, cell-based, Hepatocyte
How it was run: (§1)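 Intrinsic clearance in liver microsomes or hepatocytes, corrected for non-specific binding using fraction unbound in microsomes (Fu,mic) or in hepatocyte incubations (Fu,inc).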

[2] = system: Cystic fibrosis transmembrane conductance regulator (Homo sapiens), P13569 [R117H]; assay: Potentiation of CFTR R117H mutant (unknown origin) expressed in HEK293 cells incubated for 10 mins in presence of forskolin measured for 2 mins by YFP halide assay relative to ivacaftor; type: cell-based
[3] = system: Cystic fibrosis transmembrane conductance regulator (Homo sapiens), P13569 [F508del]; assay: Potentiation of CFTR F508del mutant in primary HBE cells assessed as increase in channel conductivity measured every 2 mins for 20 mins by TECC assay; type: cell-based
How it was run: (§2)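 TECC on primary epithelia bathed both sides in NaCl Ringer, pH 7.4, at 37°C. Apical amiloride 100 µM; forskolin 10 µM apical and basolateral. One compound concentration per transwell. EC50 derived from the increase in Ieq. Duplicate or triplicate, mean ± SEM; 10 µM CFTRinh-172 used for specificity.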

[4] = Unbound intrinsic clearance in rat microsomes; type: ADME, Microsome; how it was run: as §1
[5] = Permeability across apical to basolateral side in MDCK cells; type: ADME, cell-based, Canis lupus familiaris; settings: dog, read-out: permeability
[6] = system: Cystic fibrosis transmembrane conductance regulator (Homo sapiens), P13569 [S549N]; assay: Potentiation of CFTR S549N mutant (unknown origin) expressed in HEK293 cells incubated for 10 mins in presence of forskolin measured for 2 mins by YFP halide assay relative to ivacaftor; type: cell-based
[7] = AUC in rat at 300 mg/kg, po; type: ADME, organism-based; settings: in vivo
[8] = Half life in rat at 1 mg/kg, iv; type: ADME, organism-based; settings: in vivo
How it was run: (§3)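 IV PK in rat and dog at 1 mg/kg. Cl, Cl,unb (L/h/kg), Vd (L/kg) and T1/2 (h) were derived from plasma levels.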

Homo sapiens [9] = assay: Toxicity in human up to 800 mg, bid administered for 14 days; settings: 336 h
[10] = AUC in rat at 5 mg/kg, po; type: ADME, organism-based; settings: in vivo
[11] = Cmax in rat at 300 mg/kg, po; type: ADME, organism-based; design: dose 300 mg/kg, route oral; settings: in vivo
[12] = target: Cystic fibrosis transmembrane conductance regulator (Homo sapiens, UniProt P13569, F508DEL); assay: (§4) Potentiation of CFTR F508del mutant (unknown origin) expressed in human CFBE41o cells incubated for 10 mins in presence of forskolin measured for 7 secs by YFP halide assay; type: cell-based
How it was run: (§5)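 CFBE41o- cells (CF bronchial line) transduced by adenovirus with F508del CFTR and YFP (H148Q/I152L/F47L). Cells held 24 h at 27°C, then treated 10 min at room temperature with 10 µM forskolin plus potentiator. YFP fluorescence read for 7 s across addition of NaI buffer (137 mM NaI). Activity = 1-(F/F0).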

[13] = system: Cystic fibrosis transmembrane conductance regulator (Homo sapiens), P13569 [F508del]; assay: as §4; type: cell-based; design: concentration or dose not given beside the values; how it was run: as §5
[14] = Volume of distribution in rat at 1 mg/kg, iv; type: ADME, organism-based; settings: in vivo; how it was run: as §3
[15] = Oral bioavailability in dog at 5 mg/kg; type: ADME, organism-based, Canis lupus familiaris; settings: in vivo
How it was run: (§6)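 F% in rat and dog after a 5 mg/kg PO dose, referenced to the 1 mg/kg IV PK parameters.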

[16] = system: Cystic fibrosis transmembrane conductance regulator (Homo sapiens), P13569 [G178R]; assay: Potentiation of CFTR G178R mutant (unknown origin) expressed in HEK293 cells incubated for 10 mins in presence of forskolin measured for 2 mins by YFP halide assay relative to ivacaftor; type: cell-based
[17] = target: T1, Cystic fibrosis transmembrane conductance regulator (Homo sapiens, UniProt P13569, G551D); assay: Potentiation of CFTR G551D mutant in primary HBE cells assessed as increase in channel conductivity measured every 2 mins for 20 mins by TECC assay; type: cell-based; how it was run: as §2
[18] = Oral bioavailability in rat at 5 mg/kg; type: ADME, organism-based; settings: in vivo; how it was run: as §6
[19] = Unbound intrinsic clearance in human hepatocytes; type: ADME, cell-based, Hepatocyte
[20] = target: Voltage-gated inwardly rectifying potassium channel KCNH2 (Homo sapiens, UniProt Q12809); assay: Inhibition of human ERG by manual patch clamp method
[21] = Efflux ratio of permeability in MDCK cells; type: ADME, cell-based, Canis lupus familiaris; settings: dog
[22] = system: Cystic fibrosis transmembrane conductance regulator (Homo sapiens), P13569 [G551D]; assay: Potentiation of CFTR G551D mutant in primary HBE cells assessed as increase in channel conductivity measured every 2 mins for 20 mins by TECC assay relative to ivacaftor; type: cell-based
[23] = Half life in dog at 1 mg/kg, iv; type: ADME, organism-based, Canis lupus familiaris; settings: in vivo; how it was run: as §3
[24] = Volume of distribution in dog at 1 mg/kg, iv; type: ADME, organism-based, Canis lupus familiaris; settings: in vivo; how it was run: as §3
Cytochrome P450 2C19 = Cytochrome P450 2C19 (Homo sapiens, UniProt P33261); assay: Inhibition of CYP2C19 (unknown origin); type: ADME
[25] = Cmax in rat at 5 mg/kg, po; type: ADME, organism-based; design: dose 5 mg/kg, route oral; settings: in vivo
Homo sapiens [26] = assay: Toxicity in human up to 2000 mg administered as single dose
[27] = Clearance in rat at 1 mg/kg, iv; type: ADME, organism-based; settings: in vivo; how it was run: as §3
[28] = Clearance in dog at 1 mg/kg, iv; type: ADME, organism-based, Canis lupus familiaris; settings: in vivo; how it was run: as §3
[29] = Thermodynamic solubility of the compound at pH 3; type: physicochemical; settings: buffer, read-out: Therm_solubility
Canis familiaris = assay: Unbound clearance in dog at 1 mg/kg, iv; type: ADME, organism-based, Canis lupus familiaris; settings: in vivo; how it was run: as §3
Cytochrome P450 2C9 = Cytochrome P450 2C9 (Homo sapiens, UniProt P11712); assay: Inhibition of CYP2C9 (unknown origin); type: ADME
Rattus norvegicus = assay: Unbound clearance in rat at 1 mg/kg, iv; type: ADME, organism-based; settings: in vivo; how it was run: as §3
Cytochrome P450 3A4 = Cytochrome P450 3A4 (Homo sapiens, UniProt P08684); assay: Inhibition of CYP3A4 (unknown origin); type: ADME
Cytochrome P450 2D6 = Cytochrome P450 2D6 (Homo sapiens, UniProt P10635); assay: Inhibition of CYP2D6 (unknown origin); type: ADME
[30] = Unbound intrinsic clearance in human microsomes; type: ADME, Microsome
Cytochrome P450 1A2 = target: T2, Cytochrome P450 1A2 (Homo sapiens, UniProt P05177); assay: Inhibition of CYP1A2 (unknown origin); type: ADME
T2 sequence (P05177 whole entry): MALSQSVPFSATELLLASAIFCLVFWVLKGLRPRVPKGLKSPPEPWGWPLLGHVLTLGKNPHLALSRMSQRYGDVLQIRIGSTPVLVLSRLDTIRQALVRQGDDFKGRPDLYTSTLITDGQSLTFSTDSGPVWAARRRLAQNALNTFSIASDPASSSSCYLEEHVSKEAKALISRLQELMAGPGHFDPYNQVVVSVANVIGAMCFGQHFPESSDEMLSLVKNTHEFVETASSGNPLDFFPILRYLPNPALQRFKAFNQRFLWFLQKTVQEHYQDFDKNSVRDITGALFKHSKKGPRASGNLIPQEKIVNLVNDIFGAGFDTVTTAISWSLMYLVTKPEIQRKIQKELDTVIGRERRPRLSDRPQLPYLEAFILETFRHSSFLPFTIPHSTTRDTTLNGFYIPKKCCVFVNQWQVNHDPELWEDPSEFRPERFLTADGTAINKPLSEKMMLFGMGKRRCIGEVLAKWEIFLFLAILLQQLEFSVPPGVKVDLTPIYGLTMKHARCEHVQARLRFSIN

[31] = Thermodynamic solubility of the compound at pH 7.4; type: physicochemical; settings: buffer, read-out: Therm_solubility
[32] = target: T1, Cystic fibrosis transmembrane conductance regulator; assay: (§7) Potentiation of CFTR G551D mutant (unknown origin) expressed in HEK293 cells incubated for 10 mins in presence of forskolin measured for 2 mins by YFP halide assay; type: cell-based
How it was run: (§8)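 HEK293 cells transfected with the mutant CFTR (G551D, G178R, S549N or R117H) and YFP (H148Q/I152L/F47L), seeded directly after transfection, then 24 h at 37°C. Treated 10 min at room temperature with 10 µM forskolin plus potentiator. Fluorescence read for 2 min across addition of NaI buffer (375 mM NaI). Activity = 1-(F/F0).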

[33] = system: Cystic fibrosis transmembrane conductance regulator (Homo sapiens), P13569 [G551D]; assay: as §7; type: cell-based; design: concentration or dose not given beside the values; how it was run: as §8

Sequence of Cystic fibrosis transmembrane conductance regulator (Homo sapiens), P13569 [F508del] (P13569 as listed by the source): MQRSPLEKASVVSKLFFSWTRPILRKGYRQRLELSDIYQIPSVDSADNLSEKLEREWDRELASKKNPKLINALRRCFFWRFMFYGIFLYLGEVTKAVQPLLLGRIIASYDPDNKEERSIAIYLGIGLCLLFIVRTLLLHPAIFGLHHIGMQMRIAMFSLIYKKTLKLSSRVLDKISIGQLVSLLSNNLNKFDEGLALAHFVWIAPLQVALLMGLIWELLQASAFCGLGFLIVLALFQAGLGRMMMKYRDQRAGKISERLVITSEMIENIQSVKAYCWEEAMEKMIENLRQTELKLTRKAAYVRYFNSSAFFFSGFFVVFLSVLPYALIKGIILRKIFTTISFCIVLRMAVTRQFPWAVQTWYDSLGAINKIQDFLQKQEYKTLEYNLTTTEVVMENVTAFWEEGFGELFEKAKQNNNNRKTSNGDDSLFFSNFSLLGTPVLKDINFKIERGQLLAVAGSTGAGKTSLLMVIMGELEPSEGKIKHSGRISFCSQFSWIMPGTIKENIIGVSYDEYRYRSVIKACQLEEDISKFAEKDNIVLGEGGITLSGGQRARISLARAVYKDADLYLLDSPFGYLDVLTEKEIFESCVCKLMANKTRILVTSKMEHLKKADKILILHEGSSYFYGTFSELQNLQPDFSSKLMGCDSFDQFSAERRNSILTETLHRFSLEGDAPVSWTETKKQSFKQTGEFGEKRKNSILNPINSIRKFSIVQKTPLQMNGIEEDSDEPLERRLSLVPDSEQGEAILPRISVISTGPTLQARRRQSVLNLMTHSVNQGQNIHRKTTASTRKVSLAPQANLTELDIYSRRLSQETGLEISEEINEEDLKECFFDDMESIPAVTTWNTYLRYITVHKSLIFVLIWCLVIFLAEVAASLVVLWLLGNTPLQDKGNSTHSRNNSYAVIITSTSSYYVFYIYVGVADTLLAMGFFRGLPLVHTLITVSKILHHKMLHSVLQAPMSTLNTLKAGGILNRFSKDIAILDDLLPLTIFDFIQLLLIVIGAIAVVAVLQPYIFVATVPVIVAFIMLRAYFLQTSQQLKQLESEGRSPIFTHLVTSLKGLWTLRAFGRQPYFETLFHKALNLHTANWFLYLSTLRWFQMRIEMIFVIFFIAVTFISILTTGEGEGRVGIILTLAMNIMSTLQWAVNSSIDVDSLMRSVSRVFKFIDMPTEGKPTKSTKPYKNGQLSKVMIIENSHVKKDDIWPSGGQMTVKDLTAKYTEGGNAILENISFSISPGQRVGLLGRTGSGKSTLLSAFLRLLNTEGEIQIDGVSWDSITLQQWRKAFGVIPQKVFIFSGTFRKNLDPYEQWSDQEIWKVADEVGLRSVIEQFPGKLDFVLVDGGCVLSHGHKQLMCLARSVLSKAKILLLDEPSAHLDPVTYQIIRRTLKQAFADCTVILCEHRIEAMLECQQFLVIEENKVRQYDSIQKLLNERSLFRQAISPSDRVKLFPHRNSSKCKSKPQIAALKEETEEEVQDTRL
T1 sequence (P13569 whole entry G551D): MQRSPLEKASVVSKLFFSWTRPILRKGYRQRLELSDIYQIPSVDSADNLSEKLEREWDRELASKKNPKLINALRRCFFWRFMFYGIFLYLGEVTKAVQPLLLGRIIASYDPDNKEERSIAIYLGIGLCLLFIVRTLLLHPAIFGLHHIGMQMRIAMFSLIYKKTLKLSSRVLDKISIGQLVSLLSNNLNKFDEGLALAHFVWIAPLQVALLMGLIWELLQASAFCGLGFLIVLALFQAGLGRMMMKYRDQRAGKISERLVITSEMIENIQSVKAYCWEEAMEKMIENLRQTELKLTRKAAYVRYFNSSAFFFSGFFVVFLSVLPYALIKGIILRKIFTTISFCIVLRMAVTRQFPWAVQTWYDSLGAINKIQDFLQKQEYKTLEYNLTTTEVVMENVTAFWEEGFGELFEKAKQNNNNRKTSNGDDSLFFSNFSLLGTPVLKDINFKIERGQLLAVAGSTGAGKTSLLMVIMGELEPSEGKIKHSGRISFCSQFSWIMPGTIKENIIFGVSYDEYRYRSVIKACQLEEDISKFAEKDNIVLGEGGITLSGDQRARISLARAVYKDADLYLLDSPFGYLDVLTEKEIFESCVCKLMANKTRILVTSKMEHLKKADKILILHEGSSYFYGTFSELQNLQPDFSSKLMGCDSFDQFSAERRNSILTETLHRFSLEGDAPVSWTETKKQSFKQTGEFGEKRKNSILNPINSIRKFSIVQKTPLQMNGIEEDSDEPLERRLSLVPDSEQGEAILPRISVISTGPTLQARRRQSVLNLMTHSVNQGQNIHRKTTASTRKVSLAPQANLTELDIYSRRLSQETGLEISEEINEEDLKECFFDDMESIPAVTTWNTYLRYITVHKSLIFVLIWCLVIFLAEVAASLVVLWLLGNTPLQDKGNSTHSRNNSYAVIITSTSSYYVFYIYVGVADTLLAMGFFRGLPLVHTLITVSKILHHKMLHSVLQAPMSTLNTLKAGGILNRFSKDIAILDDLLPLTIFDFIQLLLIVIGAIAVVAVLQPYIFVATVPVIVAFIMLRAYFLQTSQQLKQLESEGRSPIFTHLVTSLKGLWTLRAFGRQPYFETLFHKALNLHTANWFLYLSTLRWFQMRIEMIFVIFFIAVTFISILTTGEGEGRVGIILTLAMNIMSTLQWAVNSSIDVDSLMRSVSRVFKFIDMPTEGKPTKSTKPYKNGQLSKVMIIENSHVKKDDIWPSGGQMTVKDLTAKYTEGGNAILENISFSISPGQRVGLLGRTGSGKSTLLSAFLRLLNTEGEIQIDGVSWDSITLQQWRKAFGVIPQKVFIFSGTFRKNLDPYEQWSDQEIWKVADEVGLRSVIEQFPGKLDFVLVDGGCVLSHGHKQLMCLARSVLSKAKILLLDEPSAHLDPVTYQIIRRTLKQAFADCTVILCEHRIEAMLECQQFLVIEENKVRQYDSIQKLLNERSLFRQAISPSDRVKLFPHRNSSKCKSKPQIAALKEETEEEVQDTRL
Sequence of Cystic fibrosis transmembrane conductance regulator (Homo sapiens), P13569 [G551D] (P13569 whole entry G551D): as above
Sequence of Cystic fibrosis transmembrane conductance regulator (Homo sapiens, UniProt P13569, F508DEL) (P13569 as listed by the source): as the sequence (P13569 as listed by the source) above
Sequence of Cytochrome P450 3A4 (P08684 whole entry): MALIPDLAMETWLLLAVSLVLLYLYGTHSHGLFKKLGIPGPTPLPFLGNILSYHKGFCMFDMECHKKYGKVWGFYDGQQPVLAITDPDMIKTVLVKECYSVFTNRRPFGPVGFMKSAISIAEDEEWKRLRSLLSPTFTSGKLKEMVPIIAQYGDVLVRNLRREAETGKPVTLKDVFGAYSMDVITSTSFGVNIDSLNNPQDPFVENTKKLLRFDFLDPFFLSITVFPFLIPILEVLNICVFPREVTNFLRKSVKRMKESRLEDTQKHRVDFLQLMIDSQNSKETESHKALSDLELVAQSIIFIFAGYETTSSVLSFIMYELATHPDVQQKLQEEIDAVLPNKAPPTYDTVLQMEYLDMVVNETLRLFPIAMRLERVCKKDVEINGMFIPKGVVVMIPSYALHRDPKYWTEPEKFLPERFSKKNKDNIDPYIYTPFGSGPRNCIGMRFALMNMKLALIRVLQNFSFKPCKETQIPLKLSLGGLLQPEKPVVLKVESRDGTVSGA
Sequence of Cytochrome P450 2C9 (P11712 whole entry): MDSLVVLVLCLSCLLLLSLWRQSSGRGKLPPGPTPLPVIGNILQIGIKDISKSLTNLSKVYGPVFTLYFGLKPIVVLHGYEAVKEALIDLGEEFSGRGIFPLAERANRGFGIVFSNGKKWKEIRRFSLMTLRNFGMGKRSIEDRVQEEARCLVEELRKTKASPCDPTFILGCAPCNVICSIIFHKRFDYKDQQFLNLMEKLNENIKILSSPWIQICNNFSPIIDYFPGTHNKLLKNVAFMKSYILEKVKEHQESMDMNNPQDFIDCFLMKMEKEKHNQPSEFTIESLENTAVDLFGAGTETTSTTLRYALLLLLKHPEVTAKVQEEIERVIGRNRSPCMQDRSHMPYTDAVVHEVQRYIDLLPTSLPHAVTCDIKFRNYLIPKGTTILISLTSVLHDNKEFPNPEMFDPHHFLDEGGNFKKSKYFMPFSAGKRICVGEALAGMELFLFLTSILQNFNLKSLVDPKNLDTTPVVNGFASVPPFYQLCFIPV
Sequence of Cytochrome P450 2C19 (P33261 whole entry): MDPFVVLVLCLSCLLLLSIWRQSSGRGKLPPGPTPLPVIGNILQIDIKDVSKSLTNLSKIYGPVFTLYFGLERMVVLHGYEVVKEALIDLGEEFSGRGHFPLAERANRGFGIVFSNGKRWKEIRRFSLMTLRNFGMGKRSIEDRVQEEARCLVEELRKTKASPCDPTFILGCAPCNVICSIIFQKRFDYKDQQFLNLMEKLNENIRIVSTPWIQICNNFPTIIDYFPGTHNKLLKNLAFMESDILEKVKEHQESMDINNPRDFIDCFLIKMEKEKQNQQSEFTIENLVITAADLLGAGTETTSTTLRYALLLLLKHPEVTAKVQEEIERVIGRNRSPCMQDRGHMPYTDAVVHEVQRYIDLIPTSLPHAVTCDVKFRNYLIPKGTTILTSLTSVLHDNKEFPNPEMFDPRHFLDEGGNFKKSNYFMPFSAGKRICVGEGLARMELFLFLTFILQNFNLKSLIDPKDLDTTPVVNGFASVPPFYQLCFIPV
Sequence of Cytochrome P450 2D6 (P10635 whole entry): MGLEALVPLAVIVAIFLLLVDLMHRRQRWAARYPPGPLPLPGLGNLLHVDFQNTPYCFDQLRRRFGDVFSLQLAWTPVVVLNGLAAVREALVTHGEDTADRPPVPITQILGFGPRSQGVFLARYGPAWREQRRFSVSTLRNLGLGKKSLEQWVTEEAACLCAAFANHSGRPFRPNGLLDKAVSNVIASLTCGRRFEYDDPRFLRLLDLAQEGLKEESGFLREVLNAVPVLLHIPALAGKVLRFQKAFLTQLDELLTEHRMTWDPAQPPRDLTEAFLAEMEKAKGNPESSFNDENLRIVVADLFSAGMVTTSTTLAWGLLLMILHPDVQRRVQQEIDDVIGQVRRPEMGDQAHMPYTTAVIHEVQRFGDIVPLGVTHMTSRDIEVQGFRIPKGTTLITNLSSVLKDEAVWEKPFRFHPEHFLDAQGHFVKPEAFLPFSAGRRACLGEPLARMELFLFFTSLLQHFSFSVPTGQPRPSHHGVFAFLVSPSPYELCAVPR
Sequence of Cystic fibrosis transmembrane conductance regulator (Homo sapiens), P13569 [S549N] (P13569 whole entry S549N): as the sequence (P13569 whole entry G551D) above, with S549N, D551G counted along it

With CC1(C)Cc2c(sc(NC(=O)c3ccn[nH]3)c2C(N)=O)C(C)(C)O1 the CL free [1] was 5.7 L/h/kg, the Efficacy [2] was 119% and the Activity [3] was “Active”. It also gave a CL free [4] of 1.7 L/h/kg, a Papp A→B [5] of 11 ×10⁻⁶ cm/s and an Efficacy [6] of 143%. The AUC [7] was 68200 ng·h/mL, the half-life [8] was 110 min and the Activity (Homo sapiens [9]) was “Non-Toxic”. It also gave an AUC [10] of 1540 ng·h/mL, a Cmax [11] of 4670 ng/mL and an EC50 [12] of 3 nM. For the same molecule, the Activity [13] was 105%, the Vd [14] was 4.8 L/kg and the bioavailability [15] was over 100%. It also gave an Efficacy [16] of 158%, an EC50 [17] of 181 nM and a bioavailability [18] of 67%. The CL free [19] was 1.8 L/h/kg, the EC50 [20] was over 33 µM and the efflux ratio [21] was 2.6. The Activity [22] was 200%, the half-life [23] was 180 min and the Vd [24] was 1.4 L/kg. For the same molecule, the EC50 (Cytochrome P450 2C19) was over 100 µM, the Cmax [25] was 331 ng/mL and the Activity (Homo sapiens [26]) was “Non-Toxic”. The clearance [27] was 32 mL/min/kg, the clearance [28] was 5.33 mL/min/kg and the solubility thermodynamic [29] was 11 µM (≈ 3.83 µg/mL). The CL free (Canis familiaris) was 6.4 L/h/kg, the EC50 (Cytochrome P450 2C9) was over 100 µM and the CL free (Rattus norvegicus) was 24 L/h/kg. The EC50 (Cytochrome P450 3A4) was over 100 µM, the EC50 (Cytochrome P450 2D6) was over 100 µM and the CL free [30] was 1.1 L/h/kg. For the same molecule, the EC50 (Cytochrome P450 1A2) was over 100 µM, the solubility thermodynamic [31] was 8.6 µM (≈ 3 µg/mL) and the EC50 [32] was 339 nM. It also gave an Activity [33] of 103%.
